The list is not random: actives were taken first. Their share in the collection is about 1.8%.
Rev-erbA mod = Rev-erb alpha (human) modulation | hit rate 0.79% among 370,000 | activity, % at 10 µM | Rev-erbα–FITC-DNA binding, fluorescence polarization, 90 min | P20393 | AID 1259318;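 active = activity above about 14%, limit read from the data; passing the limit was not always enough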;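 also: 0% = DMSO wells with 35 nM protein and 100% = DMSO wells with 750 nM protein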
PG9 binder = binds the HIV-1 gp120 antibody PG9. inhibition, % at 6.7 µM. TR-FRET gp120-PG9 antibody binding. hit rate 0.43% among 360,000; in the data active = inhibition above about 8.5%
Rin1 Abl inh = blocks binding of human Rin1 to Abl. P00519+Q13671. TR-FRET Rin1/Abl binding, biochemical. inhibition, % at 7.35 µM. hit rate 0.4% among 360,000. AID 588664; in the data active = inhibition above about 5%, passing the limit was not always enough
Tb MetRS inh = Trypanosoma brucei MetRS inhibition | hit rate 0.4% among 360,000 | inhibition, % at 11.9 µM | purified T. brucei MetRS, ATP depletion, Kinase-Glo luminescence;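 active = inhibition above a per-plate cutoff of the control wells' mean inhibition plus 3 SD, cut at about 5.5% in these data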;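 also: 0% = DMSO wells median and 100% = median of wells with control inhibitor compound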
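System: purified T. brucei MetRS enzyme / Detection: Kinase-Glo luciferase luminescence reporting remaining unconsumed ATP / Medium: HEPES buffer with MgCl2, KCl, DTT, spermine, BSA, pyrophosphatase / Replication: singlicate, one well per compound / Evaluation: percent inhibition relative to median high and low control wells / Schedule: 2 h aminoacylation at 25 °C after 15 min preincubation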
Rev-erbA confirm = Rev-erb alpha (human) modulation, hit confirmation | shares compounds with Rev-erbA mod | Rev-erb alpha FITC-DNA binding, fluorescence polarization, 90 min | activation, % at 25 µM | hit rate 61% among 3,000 | AID 1259319;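 active = activation at or above a set limit, or at least 3 SD above the negative control mean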;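 also: 0% = 35 nM protein with DMSO and 100% = 750 nM protein high control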
RORg DNA counter = RORgamma DNA-binding activity, dose-response counter-screen | IC50, µM | purified RORgamma protein-FITC-DNA binding, fluorescence polarization | shares compounds with Rev-erbA mod | hit rate 8% among 910 | AID 1259320;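 active = Compounds whose fitted half-maximal concentration for disrupting protein-DNA binding is below 10 micromolar; the record names Rev-erb in its text, so the target is in doubt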
Starred values were filed as active, the others as inactive; i = inactive; . = not tested or not shown.

SMILES	Rev-erbA mod	PG9 binder	Rin1 Abl inh	Tb MetRS inh	Rev-erbA confirm	others
O=C(NCc1cccc(F)c1)c1cccc2c1C(=O)c1ccc(N3CCOCC3)cc1S2(=O)=O	118*	-3	-3	1	87*	RORg DNA counter=>40
CCN(CC)c1ccc2cc(-c3nnc(-c4ccncc4)o3)c(=O)oc2c1	59*	-5	-25	-1	30*
Fc1ccc(-c2nnn3c2nc(NCc2ccccc2)c2ccccc23)cc1	17	0	-2	0	.
O=C(CCCOc1ccc(Cl)cc1Cl)NNC(=O)c1ccc(NC(=O)c2ccccc2)cc1	74*	2	-1	0	99*	RORg DNA counter=>40
Cc1nc(NC(=O)c2cncc(Br)c2)ccc1Br	62*	0	1	0	55*	RORg DNA counter=>40
CCOC(=O)N1CCN(S(=O)(=O)c2ccc(C(=O)Nc3nc4ccccc4s3)cc2)CC1	34*	7	-1	0	21*
O=C(O)CCC(=O)NNC(=O)CCCOc1ccc(Cl)cc1Cl	-2	-2	2	3	.
O=C(Nc1ccc2nn(-c3ccccc3)nc2c1)c1ccc2c(c1)OCO2	23*	-19	-2	0	28*
COc1cc(-c2nn3c(COc4ccccc4)nnc3s2)cc(OC)c1OC	45*	4	-6	0	44*	RORg DNA counter=i
CCCC1CCC2(CC1)CCC2OC(=S)Nc1ccccc1C(F)(F)F (configuration not stated)	6	.	.	.	.
CC(=O)Nc1ccc2c(COC(=O)CC3Sc4ccccc4NC3=O)cc(=O)oc2c1 (configuration not stated)	53*	-3	-3	-1	26*
O=c1[nH]c2cc(Br)cnc2nc1/C=C(\O)c1ccc(F)cc1	8	-1	-4	0	.
O=C(O)C[C@H](O)C(=O)O	-5	.	.	.	.
Cn1cccc1C(=O)N1CCN(S(=O)(=O)c2ccc([N+](=O)[O-])cc2)CC1	-1	.	.	.	.
Cc1[nH]c2ccccc2c1C(=O)C(=O)N1CCN(C)CC1	2	-2	-2	0	.
CCOC(=O)C1=C(COC(=O)c2cc(OC)c(OC)c(OC)c2)NC(=O)NC1C (configuration not stated)	-5	-2	3	0	.
N#Cc1ccc(Nc2ccccc2)c(N)c1	2	-1	-4	-1	.
CCn1c(=O)c(C(=O)NNC(=O)Cc2ccccc2)c(O)c2ccccc21	33*	-2	0	0	11
CC1(Cc2cccc(F)c2)C(=O)Nc2ccc(OC(F)(F)F)cc21 (configuration not stated)	16*	0	-1	0	15*
O=c1[nH]c(/C=C/c2ccccc2OC(F)F)nc2c1cnn2-c1ccccc1	24*	3	-1	0	5
Nc1ncnc(Nc2c(F)cccc2F)n1	-3	1	0	0	.
Cc1ccc(-c2nc3c(C)cc(Br)cn3c2Cc2cccc(F)c2)cc1	21*	4	.	0	20*
Cc1cc(Br)cn2c(Cc3ccccc3)c(-c3cccc(Cl)c3)nc12	19*	5	.	-1	16*
Cc1cccc(-c2cccc3c4c([nH]c23)[C@@H]2C[C@H](N(C)C(=S)NCCc3ccccc3)[C@H]([C@H](C)O)CN2CC4)c1	6	.	.	.	.
Cc1ccc(C(=O)CNc2cccc([N+](=O)[O-])c2)cc1	15*	-3	-5	-1	-2
SMILES	Rev-erbA mod	PG9 binder	Rin1 Abl inh	Tb MetRS inh	Rev-erbA confirm	others
Cc1nn(-c2ccccc2)c(Cl)c1/C=N/Nc1nncc(=O)[nH]1	25*	-4	-4	0	18
CCCn1nnnc1NCc1ccc(N(CC)CC)cc1	3	0	1	-2	.
O=C(NCCN1CCOCC1)c1c(O)nc2sccn2c1=O	6	-1	0	0	.
CCO[C@@H]1OC(C(=O)NCc2nc3ccccc3[nH]2)=C[C@H](C2CC2)[C@H]1CCCO	4	-1	0	5	.
COc1cccc(-c2nc(CS(=O)(=O)CC(=O)Nc3cccc(C)c3C)c(C)o2)c1	19*	1	-3	0	9
Nc1ccc2nc3c(=O)n(CCc4ccccc4)c(=O)[nH]c3nc2c1	72*	-6	-26	2	64*	RORg DNA counter=i
COc1cc(N2N=C(c3ccccc3)CC2c2ccccc2)c(C=O)cc1C=O (configuration not stated)	107*	1	3	-2	75*	RORg DNA counter=>40
NC(=O)COc1ccc(/C=N\NC(=O)c2ccc(-c3ccccc3)cc2)cc1	35*	2	-1	-1	21*
N#Cc1c(-c2ccccc2)oc(=O)c2ccccc12	20*	0	-1	0	-2
COc1ccc2nc(SCC(=O)NCC3CCCO3)c(C#N)cc2c1 (configuration not stated)	-2	0	-3	0	.
CC(C)C(=O)N[C@@H]1c2ccccc2CC[C@H]1OCc1ccccc1	10	0	-1	2	.
S=c1[nH]nc(-c2ccccc2)o1	-2	7	-5	-1	.
CNc1oc(-c2ccc(F)cc2)nc1S(=O)(=O)c1ccccc1	34*	5	-1	0	2
Cc1ccc(S(=O)(=O)NC(C)(C)C)cc1C(=O)OCC(=O)N1CCCC1=O	6	-1	4	0	.
CN(CC(=O)Nc1ccc(Cl)c(C(F)(F)F)c1)C(=O)c1cn2ccccc2n1	20*	-2	-3	5	2
COc1ccccc1NC(=O)COC(=O)c1c(NC(C)=O)sc(C)c1C	19*	-2	-2	0	6
O=C(N[C@@H](CO)[C@H](O)c1ccc([N+](=O)[O-])cc1)C(Cl)Cl	-4	.	.	.	.
COC(=O)C1=C(C)N(Cc2ccccc2C(F)(F)F)C(=NCc2ccc3c(c2)OCO3)NC1c1cccc(Cl)c1 (configuration not stated)	0	-2	.	.	.
COc1ccc2[nH]cc(/C=C/c3cc[n+](C)cc3)c2c1	69*	-23	-34	0	58*	RORg DNA counter=>40
Cc1cccc(C(=O)N2CCN(Cc3nc4sc5c(c4c(=O)[nH]3)CCCC5)CC2)c1	3	-3	1	0	.
Cn1cc(-c2coc3c(C(=O)NCc4cccnc4)cccc23)cn1	-2	-2	1	0	.
CC(C)n1nnnc1C1c2ccccc2C(=O)N1CCCn1ccnc1 (configuration not stated)	-3	1	.	-1	.
CC(C)c1ccc(NC(=O)C(c2ccccc2)N(C)C(=O)CCc2c[nH]c3ccccc23)cc1 (configuration not stated)	9	1	0	-1	.

Screening data from PubChem.
